Jurkat NFkB inh: lowers PMA/ionomycin-induced NF-kB signal in Jurkat cells. PMA/ionomycin-induced NF-kB luciferase reporter, luminescence. inhibition, % at 4 µM. hit rate 0.53% among 330,000. AID 435003; in the data active = inhibition above about 50%
Hep lipid drop: hepatic lipid droplet formation modulation; AML12 mouse hepatocytes, oleate lipid droplets, BODIPY imaging; inhibition, % at 6.5 µM; hit rate 0.4% among 240,000; AID 1656;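 active = lipid droplet intensity inhibited by at least 50%, with more than 500 cells counted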
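Assay system: AML12 mouse liver cells | Compound: 6.5 µM single-point dosing | Schedule: Overnight exposure | Technique: Fluorescence imaging, 20x objective, two fields per well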
Gli-Sufu antag: blocks Gli-Sufu signaling in a luciferase reporter. inhibition, % at 5 µM. Sufu-KO-LIGHT fibroblasts, Gli luciferase reporter luminescence. hit rate 0.74% among 340,000;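 active = inhibition above about 55%, limit read from the data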;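 note: 0% = DMSO-treated cells and 100% = wells with medium but no cells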
iPSC survival up: enhancers of human iPSC single-cell survival. AID 602274. hit rate 0.044% among 360,000. survival enhancement, % at 20 µM. hiPSC single-cell survival, ATPlite luminescence; 100% = ROCK inhibitor wells, 0% = DMSO; in the data active = survival enhancement above about 18%;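 note: cells exposed to compounds for 16 hours before the ATP read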
TAG inh: reduces triacylglycerol accumulation in H9c2 cells | Nile Red lipid (TAG) fluorescence; cells loaded with 200 µM oleic acid | inhibition, % at 12.5 µM | hit rate 0.66% among 230,000 | AID 651582;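 active = pattern-corrected inhibition of lipid staining of at least 50% with the nuclear-stain viability signal not falling by more than 50%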;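 note: 0% = DMSO wells and 100% = triacsin C control wells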
697 NFkB inh: lowers PMA/ionomycin-induced NF-kB signal in 697 B cells; AID 435022; 697 B-cell NF-kB luciferase reporter, 16 h; inhibition, % at 4 µM; hit rate 0.33% among 330,000; in the data active = inhibition above about 35%
Hep lipid conf: hepatic lipid droplet formation inhibition, confirmed. shares compounds with Hep lipid drop. AML12 mouse hepatocytes, BODIPY lipid droplet imaging; droplets induced with 100 µM oleic acid. inhibition, % at 5.2 µM. hit rate 65% among 870. AID 463183;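 active = inhibition of lipid droplet metric at least 50%, with more than 300 cells in each of four replicates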;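 note: plate controls were DMSO with oleic acid for no effect and 5 µM Triacsin-C for full effect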
AML12 cytotox: counter-screen for cytotoxicity in AML12 mouse hepatocytes | shares compounds with Hep lipid drop | DAPI nuclear morphology cytotoxicity imaging; stronger effect = higher value; cells fed 100 µM oleate overnight | z-score at 5 µM | hit rate 3% among 870 | AID 463200; in the data active = z-score above about 6.3;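 note: compound exposure lasted overnight at 37 °C before fixation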
AML12 tox conf: AML12 hepatocyte cytotoxicity, confirmed | cytotoxicity, % at 50 µM | shares compounds with Hep lipid drop | 530 tested, under 10 active | AML12 mouse hepatocyte viability, ATP luminescence; cells loaded with 100 µM oleic acid;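 active = cytotoxicity above 50% in each of four replicates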;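 note: compound exposure lasted overnight at 37 °C before the ATP read; 0% = DMSO-treated cells and 100% = wells with no cells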
Starred values were filed as active, the others as inactive; . = not tested or not shown. Most compounds without a hit are left out; they make up all but 1.8% or so of the library.

SMILES	Jurkat NFkB inh	Hep lipid drop	Gli-Sufu antag	iPSC survival up	TAG inh	697 NFkB inh	Hep lipid conf	AML12 cytotox	AML12 tox conf
COc1ccc(C(C)=O)cc1COc1ccccc1[N+](=O)[O-]	22	5	-9	1	-7	7	.	.	.
Cc1cc(C([O-])=C(C(=S)Nc2ccc(F)cc2)[n+]2ccccc2)c(C)n1-c1ccc(F)cc1	.	.	5	2	-6	.	.	.	.
Cc1ccc(CN2[C@@H](CC3CCCCC3)COCCS2(=O)=O)cc1	-1	.	5	-1	.	1	.	.	.
O=C(CSc1nc(-c2ccco2)cc(C(F)(F)F)n1)NN1CCOCC1	8	18	0	4	-5	11	.	.	.
CC(=O)c1c(C)oc2c1C(=O)c1ccccc1C2=O	.	2	-7	-1	.	.	.	.	.
CC1CN(C(=O)Nc2cccc(Cl)c2)C2(CCCCCC2)O1 (stereo unspecified)	-2	1	-21	0	.	10	.	.	.
Cc1ccc(CN2CCN(/N=C/c3sccc3C)CC2)c(C)c1	1	20	0	-1	.	-3	.	.	.
O=C(O)c1cn2c3c(ccc(Cl)c3c1=O)OCC2	-14	39	7	0	.	14	.	.	.
Cc1cc(C)c(S(=O)(=O)N2CCOC2CNC(=O)C(=O)NCCc2c[nH]c3ccccc23)c(C)c1 (stereo unspecified)	-4	76*	-8	0	30	0	77*	-1	10
COc1ccc(Cl)cc1NC(=O)CCNC(=O)OCc1ccccc1	8	63*	3	-1	.	-6	100*	0.064	2
Cc1coc2cc3oc(=O)cc(C)c3cc12	0	52*	-6	0	.	-6	-22	0.57	.
COc1ccc(NC2CCCN(C(=O)CCC(=O)c3ccc(F)cc3)C2)cc1 (stereo unspecified)	-15	4	0	0	-2	-30	.	.	.
CC(C)(C)C(=O)Nc1nc2c(s1)COc1ccccc1-2	-12	55*	-37	-3	46	-27	106*	-0.72	0
CC(C)(C)NC(=O)CN(C(=O)CCC(=O)Nc1nccs1)c1ccc(F)cc1	-8	-19	1	-1	2	4	.	.	.
CCOc1ccc(CCNC(=O)COC(=O)/C=C/c2ccc(OCC#N)c(OC)c2)cc1OCC	5	63*	-8	0	.	-3	103*	-0.32	1
CCCC(=O)Nc1c2c(nc3ccccc13)N(c1ccccc1)CC2	-8	52*	-2	0	18	-1	44	0.44	.
COC(=O)c1ccc(NC(=O)CN2CCN(c3ccccn3)CC2)cc1	-1	-12	-35	0	-4	6	.	.	.
Cc1cc(C)nc(Nc2nc3ccccc3[nH]2)n1	-61	58*	-36	-3	12	-93	26	-0.94	.
Cc1cccc(NC(=O)N2CCc3ccccc3C2)c1C	-11	-3	-47	0	4	-3	.	.	.
Cc1ccc(CN2CCNC(=O)C2CC(=O)N(C)C2CCOCC2)cc1 (stereo unspecified)	0	13	-5	0	-3	20	.	.	.
CCOC(=O)C1=C[C@@H](c2ccccc2)N(S(=O)(=O)c2ccc(C)cc2)[C@H]1c1cccc(Cl)c1	.	.	.	0	.	.	.	.	.
CCOc1ccc(CCNC(=O)Cn2nc(C)n3cccc3c2=O)cc1OCC	12	79*	18	0	.	-2	104*	-0.084	17
COCCCN1C(=O)C(CC(=O)NC2CCCCC2)CC(C(=O)N2CCCCCC2)=C1C (stereo unspecified)	.	.	.	1	.	.	.	.	.
Cc1nc2ccc(NC(=O)c3cnc(Cl)c(Cl)c3)cc2s1	-1	-9	-8	0	.	0	.	.	.
CC1(C)Oc2ccc3ccc(=O)oc3c2/C(=C/Nc2ccc(O)cc2)C1=O	0	56*	-3	1	30	-11	94*	-0.42	-12
SMILES	Jurkat NFkB inh	Hep lipid drop	Gli-Sufu antag	iPSC survival up	TAG inh	697 NFkB inh	Hep lipid conf	AML12 cytotox	AML12 tox conf
O=C(O)CCCC(=O)Nc1ccc(Br)cc1C(=O)O	6	52*	-6	7	3	28	7	0.074	.
Cc1ccc(C)c(C(=O)N2CCN(c3ncccn3)CC2)c1	12	57*	5	0	.	3	-13	-0.17	.
CCOc1ccc2c(c1)-c1c(ssc1=S)C(C)(C)N2C(=O)c1ccco1	46	75*	0	-2	.	-81	90*	21*	.
CSc1sc(C(=O)N2CCCCC2)c(-c2cccs2)c1C#N	-7	-15	9	2	-12	-1	.	.	.
CCOc1ccccc1NC(=O)CSc1nnc(Cn2c(=O)sc3ccccc32)n1C	-3	53*	-3	-2	25	6	41	-0.27	.
COc1ccc(C(C(=O)NC(C)(C)C)N(Cc2ccccc2)C(=O)CCC(=O)Nc2cc(C)on2)cc1 (stereo unspecified)	9	66*	-3	-3	.	9	70*	-0.48	7
Cc1ccc(-n2nc(C)c3c(=O)[nH]c(C(F)(F)F)nc32)cc1	12	74*	.	.	.	-15	12	-0.31	.
CCOc1ccc(CCNC(=O)C2(c3ccccc3)CC2)cc1OCC	-25	56*	-2	0	19	2	83*	-0.36	13
COc1ccc(-c2csc(NC(=O)c3ccc(OCC(=O)N4CCOCC4)c(OC)c3)n2)cc1	9	83*	-9	-2	.	14	107*	-0.56	53
CCC(C)(C)NC(=O)C(c1ccc(OC)cc1)N(Cc1ccccc1)C(=O)CCC(=O)Nc1cc(C)on1 (stereo unspecified)	20	54*	24	0	.	7	92*	-0.42	9
Cc1ccc(NC(=O)CSCC(=O)NC2=NCCS2)cc1	-2	.	7	-1	0	-4	.	.	.
COc1ccc(C2(c3ccc(OC)cc3)NC(=O)N(CC(=O)Nc3cc(C)ccc3OC)C2=O)cc1	-14	86*	9	0	28	-5	106*	-1	12
COCCOC(=O)c1c(NC(=O)COC(=O)c2ccc(C)o2)sc(C(N)=O)c1C	13	.	-4	0	11	12	.	.	.
O=C(COC(=O)c1cc[n+]([O-])cc1)Nc1ccc(F)c([N+](=O)[O-])c1	-17	5	10	-1	.	19	.	.	.

Bioassay records from PubChem BioAssay.
